MrgX1 antag: antagonists of human MrgX1 receptor, primary screen, HEK293 cells, Fluo-4 calcium flux; Mas-related G-protein coupled receptor member X1 (Homo sapiens), Q96LB2; AID 588676, 2011; B-score at 10 µM; BAM8-22 antagonism; stronger effect = lower value; 310,000 tested, 1.3% active;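 active = calcium-response B-score plate-corrected more than 3 library SD below zero, starting fluorescence within 5 deviations, no agonist response on first addition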;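 also: peak minus trough fluorescence over baseline after final BAM8-22 challenge near maximal dose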
Target sequence (Q96LB2 whole entry, looked up): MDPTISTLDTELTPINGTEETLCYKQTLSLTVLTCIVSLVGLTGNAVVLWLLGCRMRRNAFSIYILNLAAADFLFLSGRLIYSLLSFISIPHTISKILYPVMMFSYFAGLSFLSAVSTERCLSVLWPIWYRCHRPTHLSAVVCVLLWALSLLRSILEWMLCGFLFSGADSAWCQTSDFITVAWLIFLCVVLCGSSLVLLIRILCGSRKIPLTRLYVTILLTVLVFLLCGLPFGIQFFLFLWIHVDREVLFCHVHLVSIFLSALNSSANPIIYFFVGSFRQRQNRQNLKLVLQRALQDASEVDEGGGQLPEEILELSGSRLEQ
RGS4 block: RGS4 inhibitors, primary screen, cell-based, HEK293 M3R inducible RGS4, calcium flux. Regulator of G-protein signaling 4 (Homo sapiens), P49798. 310,000 tested, 0.45% active. AID 463165, 2010. B-score at 10 µM. Fluo-4 calcium flux; stronger effect = higher value; triggered by carbachol at its EC20;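 active = B-score, a plate-corrected calcium signal, over three deviations above library mean, with baseline fluorescence within five deviations of library mean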;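 also: RGS4 expression induced by doxycycline in cells with stable M3 receptor; B-score is computed from the integrated fluorescence ratio over baseline after carbachol; higher B-score means a larger calcium signal and so more RGS4 inhibition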
MrgX1 ag: agonists of human MrgX1 receptor, primary screen, HEK293 cells, Fluo-4 calcium flux; Mas-related G-protein coupled receptor member X1 (Homo sapiens), Q96LB2; B-score at 10 µM; 310,000 tested, 0.44% active; Fluo-4 calcium fluorescence, agonist mode; stronger effect = higher value;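 active = calcium response B-score plate-corrected fluorescence ratio at least 3 library SD, with starting fluorescence B-score inside 5 SD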
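System: HEK293 cells stably expressing human MrgX1 receptor; Dosing: test compound in the initial addition of three; Schedule: overnight plating, then 30 min 37 °C plus 30 min room-temperature dye loading; Detection: kinetic calcium dye fluorescence, Fluo-4 NW; Controls: per-plate positive and negative controls for Z′ factor.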
RGS4 act: RGS4 potentiators or activators, primary screen, cell-based, HEK293 M3R inducible RGS4, calcium flux; carbachol calcium flux Fluo4; stronger effect = lower value; B-score at 10 µM; 310,000 tested, 0.92% active; AID 463111, 2010;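 active = B-score of the integrated calcium signal more than 4 SD below the library mean, with starting fluorescence not abnormally high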;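 also: negative B-score means reduced calcium response which marks RGS4 activation or potentiation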
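Test system: HEK293 cells with stable M3R and inducible RGS4; also added: carbachol at ECmax as muscarinic agonist stimulus; schedule: dye loading 30 min 37 °C, buffer rest 30 min RT; technique: kinetic calcium fluorescence imaging with Fluo4-AM dye, 2 µM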
MrgX1 PAM: positive allosteric modulators of MrgX1, primary screen, HEK293 cells, Fluo-4 calcium flux. Mas-related G-protein coupled receptor member X1 (Homo sapiens), Q96LB2. FDSS; stronger effect = higher value. B-score at 10 µM. 310,000 tested, 0.63% active;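 active = plate-corrected calcium response at least 3 library SD above typical, normal starting fluorescence, not activating the receptor alone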;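 also: compound read alongside a low EC10 to EC30 dose of BAM8-22 agonist; peak minus trough fluorescence over baseline measured at the second addition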
RGS4 activ val: reduced carbachol calcium response, RGS4-induced M3R cells, confirmation, RGS4 activator project, cell-based, HEK293 M3R/RGS4 inducible, calcium flux, duplicate. shares compounds with RGS4 act. carbachol calcium flux Fluo4. inhibition, % at 10 µM. 1,100 tested, 89% active. AID 602282, 2012;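 active = inhibition above 3 SD of the buffer control wells, cut at about 41% in these data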;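 also: signal is the integrated peak-minus-minimum Fluo4 fluorescence over baseline ratio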
RGS4 act ctr: RGS4 activator counter-screen hit in non-induced cells. shares compounds with RGS4 act. HEK293 M3R non-induced RGS4, Fluo4 calcium flux; after carbachol challenge at its EC90. inhibition, % at 10 µM. 1,100 tested, 82% active. AID 602283;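 active = inhibition exceeding 3 SD of buffer-only control wells, cut at about 26% in these data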;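 also: percent drop in integrated peak-minus-baseline over baseline Fluo4 ratio after carbachol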
Numbers stand for hits. Hits are enriched below; roughly 3.5% of the tested compounds scored in any of these assays.

Screening O=C(OCC(=O)N1CCc2ccccc21)c1c2c(nc3ccccc13)CCCCC2 returned MrgX1 antag inactive, RGS4 block inactive, MrgX1 ag inactive, RGS4 act -9.4, MrgX1 PAM inactive, RGS4 activ val 83 and RGS4 act ctr 44.
For COc1ccc(/C=C/C(=O)OCC(=O)c2ccc3c(c2)NC(=O)CO3)c(OC)c1 the results were MrgX1 antag inactive, RGS4 block inactive, MrgX1 ag inactive, RGS4 act inactive and MrgX1 PAM inactive.
CCCCc1cc(=O)oc2cc(OCC(=O)NCc3ccccn3)c(Cl)cc12 was read as MrgX1 antag inactive, RGS4 block inactive, MrgX1 ag inactive, RGS4 act inactive and MrgX1 PAM inactive.
Screening O=C(c1ccc2nc(-c3ccco3)c(-c3ccco3)nc2c1)N1CCN(c2ccccc2)CC1 returned MrgX1 antag inactive, RGS4 block inactive, MrgX1 ag inactive, RGS4 act -13, MrgX1 PAM inactive, RGS4 activ val 92 and RGS4 act ctr 46.
`Cn1c(-c2cccc([N+](=O)[O-])c2)cnc1NCc1cccc([N+](=O)[O-])c1` gave MrgX1 antag inactive, RGS4 block inactive, MrgX1 ag inactive, RGS4 act inactive and MrgX1 PAM inactive.
For CC(C)(C)OC(=O)NC1CC2CCCC(C1)N2Cc1ccccc1 (stereo unspecified) the results were RGS4 block inactive, RGS4 act -9.7, RGS4 activ val 92 and RGS4 act ctr 89.
For C=CCOC(=O)C1=C(C)NC(SCC)=C(C#N)C1c1ccc(Cl)cc1 (stereo unspecified) the results were MrgX1 antag inactive, RGS4 block inactive, MrgX1 ag inactive, RGS4 act -7.6, MrgX1 PAM inactive, RGS4 activ val 93 and RGS4 act ctr 84.
`C[N+]1(CC(O)c2ccccc2)CCCCCC1` (stereo unspecified) gave MrgX1 antag inactive, RGS4 block inactive, MrgX1 ag inactive, RGS4 act inactive and MrgX1 PAM inactive.
Screening CC1CCN(Cc2c(C#N)c3ccccc3n2C)CC1 returned MrgX1 antag inactive, RGS4 block inactive, MrgX1 ag inactive, RGS4 act inactive and MrgX1 PAM inactive.
For Cc1cccc(-c2n[nH]c(=S)n2Cc2ccccc2)c1 the results were MrgX1 antag inactive, RGS4 block inactive, MrgX1 ag inactive, RGS4 act -8, MrgX1 PAM inactive, RGS4 activ val inactive and RGS4 act ctr inactive.
For CCOC(=O)Nc1ccc2c(c1)N(C(=O)C(C)N1CCCC1)c1ccccc1CC2 (stereo unspecified) the results were MrgX1 antag inactive, RGS4 block inactive, MrgX1 ag inactive, RGS4 act -7.9, MrgX1 PAM inactive, RGS4 activ val 86 and RGS4 act ctr 84.
CC(C)(C)OC(=O)NCCCC[C@@H](C(=O)NCCCCCCCCCCC(=O)N1CCN(C(=O)OC(C)(C)C)CC1)n1cc(CCO)nn1 was read as MrgX1 antag inactive, MrgX1 ag inactive and MrgX1 PAM inactive.
C=CCNc1nc(N2CCCCC2)c(C#N)c2c1CN(Cc1ccccc1)CC2 was read as MrgX1 antag inactive, RGS4 block inactive, MrgX1 ag inactive, RGS4 act -8.89, MrgX1 PAM inactive, RGS4 activ val 94.0 and RGS4 act ctr 80.8.
Screening COc1ccc(-c2cc(C(=O)N(C)CC(=O)Nc3cccc(F)c3)c3ccccc3n2)cc1 returned MrgX1 antag inactive, RGS4 block inactive, MrgX1 ag inactive, RGS4 act -8.21, MrgX1 PAM inactive, RGS4 activ val 69.5 and RGS4 act ctr 28.3.
O=C1/C(=C/c2cccc(F)c2)SC(=S)N1NS(=O)(=O)c1ccccc1 was read as MrgX1 antag inactive, RGS4 block inactive, MrgX1 ag inactive, RGS4 act inactive and MrgX1 PAM inactive.
For CC(C)CN(C(=O)COC(=O)c1ccccn1)c1c(N)n(Cc2ccccc2)c(=O)[nH]c1=O the results were MrgX1 antag inactive, RGS4 block inactive, MrgX1 ag inactive, RGS4 act inactive and MrgX1 PAM inactive.
